Results: ChEMBL document CHEMBL1159035, “Click synthesis of estradiol-cyclodextrin conjugates as cell compartment selective estrogens” (Bioorg Med Chem, 2010)

Key:
Estrogen receptor [1] = target: T1, Estrogen receptor (Homo sapiens, UniProt P03372); assay: Estrogenic activity at ERalpha in human Ishikawa cells assessed as stimulation of alkaline phosphatase activity after 4 days by microplate scanning spectrophotometry; format: cell-based
T1 sequence (P03372 whole entry): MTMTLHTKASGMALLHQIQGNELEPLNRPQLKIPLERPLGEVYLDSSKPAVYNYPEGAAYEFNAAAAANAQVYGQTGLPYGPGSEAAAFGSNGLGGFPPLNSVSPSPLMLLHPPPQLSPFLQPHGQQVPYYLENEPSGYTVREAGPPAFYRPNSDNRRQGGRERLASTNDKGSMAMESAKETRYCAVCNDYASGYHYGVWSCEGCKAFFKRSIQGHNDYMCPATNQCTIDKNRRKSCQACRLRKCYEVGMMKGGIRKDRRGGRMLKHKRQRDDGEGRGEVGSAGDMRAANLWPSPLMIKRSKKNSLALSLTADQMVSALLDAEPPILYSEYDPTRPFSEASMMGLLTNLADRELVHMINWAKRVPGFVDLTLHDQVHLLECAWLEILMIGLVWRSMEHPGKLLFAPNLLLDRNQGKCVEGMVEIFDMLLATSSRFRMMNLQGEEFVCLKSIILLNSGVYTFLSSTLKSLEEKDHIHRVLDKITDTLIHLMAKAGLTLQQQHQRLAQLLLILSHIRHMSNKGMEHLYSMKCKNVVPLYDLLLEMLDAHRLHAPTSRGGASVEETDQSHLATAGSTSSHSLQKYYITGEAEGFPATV

Estrogen receptor [2] = target: T1, Estrogen receptor; assay: Antiestrogenic activity at ERalpha in human Ishikawa cells assessed as alkaline phosphatase activity after 4 days by microplate scanning spectrophotometry; format: cell-based
Estrogen receptor [3] = target: T1, Estrogen receptor; assay: Activation of ERalpha-mediated ERE activity in human T47D/PKC cells coexpressing PKCalpha after 18 hrs by luciferase reporter gene assay; format: cell-based
Estrogen receptor [4] = target: T1, Estrogen receptor; assay: Activation of ERalpha-mediated ERE activity in human T47D/neo cells after 18 hrs by luciferase reporter gene assay; format: cell-based
MCF7 [5] = assay: Drug uptake in human MCF7 cells assessed as drug localization to cytoplasm at 100 nM after 24 hrs by confocal fluorescent microscopy; format: ADME, cell-based; conditions: mcf7, 24 h, 0.1 µM
Method in brief: (§1)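 MCF-7 cells were grown 48 h at 37 °C, 5% CO2 in phenol-free medium with 10% stripped FBS, then exposed to rhodamine conjugates (100 nM) for 24 h. Rinsed twice with PBS, nuclei stained with Hoechst (0.2 µg/mL). Laser-scanning confocal imaging with rhodamine Ex/Em 544/576 nm, nuclear marker 345/420 nm, plus DIC and overlay. Several images of different cells and planes.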

MCF7 [6] = assay: Drug uptake in human MCF7 cells assessed as drug localization to nucleus at 100 nM after 24 hrs by confocal fluorescent microscopy; format: ADME, cell-based; conditions: mcf7, 24 h, 0.1 µM; method in brief: as §1

Compound	EC50 (Estrogen receptor [1]; read-out: EC50)	IC50 (Estrogen receptor [2])	further results
[N-]=[N+]=NC[C@H]1O[C@@H]2O[C@H]3[C@H](O)[C@@H](O)[C@@H](O[C@H]4[C@H](O)[C@@H](O)[C@@H](O[C@H]5[C@H](O)[C@@H](O)[C@@H](O[C@H]6[C@H](O)[C@@H](O)[C@@H](O[C@H]7[C@H](O)[C@@H](O)[C@@H](O[C@H]8[C@H](O)[C@@H](O)[C@@H](O[C@H]1[C@H](O)[C@H]2O)O[C@@H]8CN=[N+]=[N-])O[C@@H]7CN=[N+]=[N-])O[C@@H]6CN=[N+]=[N-])O[C@@H]5C/N=[NH+]\[NH-])O[C@@H]4CN=[N+]=[N-])O[C@@H]3CN=[N+]=[N-]	–	Not Active	EC50 (Estrogen receptor [1]; ishikawa): Not Active
Cn1cc([C@]2(O)CC[C@H]3[C@@H]4CCc5cc(O)ccc5[C@H]4CC[C@@]32C)nn1	–	Not Active	–
C[C@]12CC[C@@H]3c4ccc(O)cc4CC[C@H]3[C@@H]1CC[C@@]2(O)C#Cc1ccc(CO)cc1	27 nM	Not Active	–
C[C@]12CC[C@@H]3c4ccc(O)cc4CC[C@H]3[C@@H]1CC[C@@]2(O)C#Cc1ccc(N)cc1	10 nM	Not Active	–
CC#C[C@]1(O)CC[C@H]2[C@@H]3CCc4cc(O)ccc4[C@H]3CC[C@@]21C [ESTROGEN]	0.028 nM	–	–

Continued, in another order:

EC50 (Estrogen receptor [1]; read-out: EC50)	IC50 (Estrogen receptor [2])	Compound	further results
4000 nM	Not Active	C[C@]12CC[C@@H]3c4ccc(O)cc4CC[C@H]3[C@@H]1CC[C@@]2(O)C#Cc1ccc(CNC[C@H]2O[C@@H]3O[C@H]4[C@H](O)[C@@H](O)[C@@H](O[C@H]5[C@H](O)[C@@H](O)[C@@H](O[C@H]6[C@H](O)[C@@H](O)[C@@H](O[C@H]7[C@H](O)[C@@H](O)[C@@H](O[C@H]8[C@H](O)[C@@H](O)[C@@H](O[C@H]9[C@H](O)[C@@H](O)[C@@H](O[C@H]2[C@H](O)[C@H]3O)O[C@@H]9CO)O[C@@H]8CO)O[C@@H]7CO)O[C@@H]6CO)O[C@@H]5CO)O[C@@H]4CO)cc1	–
–	Not Active	NC[C@H]1O[C@@H]2O[C@H]3[C@H](O)[C@@H](O)[C@@H](O[C@H]4[C@H](O)[C@@H](O)[C@@H](O[C@H]5[C@H](O)[C@@H](O)[C@@H](O[C@H]6[C@H](O)[C@@H](O)[C@@H](O[C@H]7[C@H](O)[C@@H](O)[C@@H](O[C@H]8[C@H](O)[C@@H](O)[C@@H](O[C@H]1[C@H](O)[C@H]2O)O[C@@H]8CN)O[C@@H]7CN)O[C@@H]6CN)O[C@@H]5CN)O[C@@H]4CN)O[C@@H]3CN	EC50 (Estrogen receptor [1]; ishikawa): Not Active
300 nM	Not Active	C[C@]12CC[C@@H]3c4ccc(O)cc4CC[C@H]3[C@@H]1CC[C@@]2(O)C#Cc1ccc(CNC[C@H]2O[C@@H]3O[C@H]4[C@H](O)[C@@H](O)[C@@H](O[C@H]5[C@H](O)[C@@H](O)[C@@H](O[C@H]6[C@H](O)[C@@H](O)[C@@H](O[C@H]7[C@H](O)[C@@H](O)[C@@H](O[C@H]8[C@H](O)[C@@H](O)[C@@H](O[C@H]9[C@H](O)[C@@H](O)[C@@H](O[C@H]2[C@H](O)[C@H]3O)O[C@@H]9CNCc2ccc(C#C[C@]3(O)CC[C@H]9[C@@H]%10CCc%11cc(O)ccc%11[C@H]%10CC[C@@]93C)cc2)O[C@@H]8CNCc2ccc(C#C[C@]3(O)CC[C@H]8[C@@H]9CCc%10cc(O)ccc%10[C@H]9CC[C@@]83C)cc2)O[C@@H]7CNCc2ccc(C#C[C@]3(O)CC[C@H]7[C@@H]8CCc9cc(O)ccc9[C@H]8CC[C@@]73C)cc2)O[C@@H]6CNCc2ccc(C#C[C@]3(O)CC[C@H]6[C@@H]7CCc8cc(O)ccc8[C@H]7CC[C@@]63C)cc2)O[C@@H]5CNCc2ccc(C#C[C@]3(O)CC[C@H]5[C@@H]6CCc7cc(O)ccc7[C@H]6CC[C@@]53C)cc2)O[C@@H]4CNCc2ccc(C#C[C@]3(O)CC[C@H]4[C@@H]5CCc6cc(O)ccc6[C@H]5CC[C@@]43C)cc2)cc1	–
4000 nM	Not Active	C[C@]12CC[C@@H]3c4ccc(O)cc4CC[C@H]3[C@@H]1CC[C@@]2(O)c1cn(C[C@H]2O[C@@H]3O[C@H]4[C@H](O)[C@@H](O)[C@@H](O[C@H]5[C@H](O)[C@@H](O)[C@@H](O[C@H]6[C@H](O)[C@@H](O)[C@@H](O[C@H]7[C@H](O)[C@@H](O)[C@@H](O[C@H]8[C@H](O)[C@@H](O)[C@@H](O[C@H]9[C@H](O)[C@@H](O)[C@@H](O[C@H]2[C@H](O)[C@H]3O)O[C@@H]9CO)O[C@@H]8CO)O[C@@H]7CO)O[C@@H]6CO)O[C@@H]5CO)O[C@@H]4CO)nn1	–
200 nM	Not Active	C[C@]12CC[C@@H]3c4ccc(O)cc4CC[C@H]3[C@@H]1CC[C@@]2(O)c1cn(CC[C@H]2O[C@@H]3O[C@H]4[C@H](O)[C@@H](O)[C@@H](O[C@H]5[C@H](O)[C@@H](O)[C@@H](O[C@H]6[C@H](O)[C@@H](O)[C@@H](O[C@H]7[C@H](O)[C@@H](O)[C@@H](O[C@H]8[C@H](O)[C@@H](O)[C@@H](O[C@H]9[C@H](O)[C@@H](O)[C@@H](O[C@H]2[C@H](O)[C@H]3O)O[C@@H]9Cn2cc([C@]3(O)CC[C@H]9[C@@H]%10CCc%11cc(O)ccc%11[C@H]%10CC[C@@]93C)nn2)O[C@@H]8Cn2cc([C@]3(O)CC[C@H]8[C@@H]9CCc%10cc(O)ccc%10[C@H]9CC[C@@]83C)nn2)O[C@@H]7Cn2cc([C@]3(O)CC[C@H]7[C@@H]8CCc9cc(O)ccc9[C@H]8CC[C@@]73C)nn2)O[C@@H]6Cn2cc([C@]3(O)CC[C@H]6[C@@H]7CCc8cc(O)ccc8[C@H]7CC[C@@]63C)nn2)O[C@@H]5Cn2cc([C@]3(O)CC[C@H]5[C@@H]6CCc7cc(O)ccc7[C@H]6CC[C@@]53C)nn2)O[C@@H]4Cn2cc([C@]3(O)CC[C@H]4[C@@H]5CCc6cc(O)ccc6[C@H]5CC[C@@]43C)nn2)nn1	EC50 (Estrogen receptor [3]): 2 nM; EC50 (Estrogen receptor [4]): > 100 nM; Drug uptake (MCF7 [5]): Active; Drug uptake (MCF7 [6]): Not Active
